Test results from ChEMBL document CHEMBL3091462 (J Nat Prod, 2013).
Activity calls are given as the source filed them. The calls are words filed in the database; no cut-off is given here.

Experiments:
HCT-116 [1] = assay: Antitumor activity against human HCT116 cells xenografted in BALB/c-nude mouse assessed as reduction of tumor weight at 100 mg/kg, po administered every other day from day 2 to 21 (reference value: 469 mg); format: functional
Method in brief: (§1)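 Male BALB/c-nude mice; 2 × 10^6 tumour cells in 0.2 mL PBS injected intradermally into the flank on day 0, n = 10 per group. Oral dosing every other day for 3 weeks, starting 2 days after inoculation. Caliper tumour volume = (width)2 × length/2, measured periodically. Tumours excised and weighed at day 21. Means ± SE.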

SW-620 [2] = assay: Antitumor activity against human SW620 cells xenografted in BALB/c-nude mouse assessed as reduction of tumor volume at 100 mg/kg, po administered every other day from day 2 to 21; format: functional, organism-based; design: dose 100 mg/kg; method in brief: as §1
SW-620 [3] = assay: Induction of apoptosis in human SW620 cells expressing p21 siRNA assessed as increase of expression of cleaved caspase-9 and caspase-3 at 10 uM after 24 hrs by immunoblotting; format: functional, cell-based
Method in brief: (§2)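 Cells transfected with 100 nM scrambled or p21 siRNA for 4 h, then grown 24 h in complete medium and treated with 10 μM for 24 h. p21, caspase-9/-3 and cleaved forms analysed by 15% SDS-PAGE immunoblot with densitometry. Means ± SD, three experiments in triplicate.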

HCT-116 [4] = assay: Induction of apoptosis in human HCT116 cells expressing p21 siRNA assessed as increase of expression of cleaved caspase-9 and caspase-3 at 10 uM after 24 hrs by immunoblotting; format: functional, cell-based; method in brief: as §2
HCT-116 [5] = assay: Cytotoxicity against human HCT116 cells expressing p21 siRNA at 10 uM after 24 hrs by trypan blue staining; format: functional, cell-based
Method in brief: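 Cells plated at 5 × 10^4 per well and transfected 4 h with 100 nM p21 or scrambled siRNA in OPTI-MEM, then grown 24 h in complete medium. Exposed to 10 μM for 24 h. Viability by trypan blue exclusion and direct counting. Means ± SD, three experiments in triplicate, compared with the scrambled-siRNA group.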

SW-620 [6] = assay: Induction of apoptosis in human SW620 cells at 10 uM after 48 hrs using Annexin V-FITC and propidium iodide staining by flow cytometry (reference value: 3.8 +/- 2.1%); format: functional
Method in brief: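 Subconfluent cells in RPMI 1640 + 10% FBS treated with 0–10 μM for 48 h. Harvested cells incubated 10 min with FITC-annexin V/PI, then analysed by flow cytometry (488/525 nm for annexin V-FITC, 488/675 nm for PI). Reported as % apoptotic cells, means ± SD of three experiments in triplicate.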

SW-620 [7] = assay: Effect on Cdk inhibitor gene expression in p53 deficient human SW620 cells at 0.5 to 10 uM after 24 hrs by immunoblotting; format: functional, cell-based
SW-620 [8] = assay: Increase of p21 expression in human SW620 cells at 0.5 to 10 uM after 24 hrs by immunoblotting; format: functional, cell-based
Method in brief: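 HCT-116 or SW-620 cells treated with 0–10 μM for 24 h. Lysates probed for p21 by SDS-PAGE immunoblotting with ECL detection; β-actin as loading control.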

SW-620 [9] = assay: Decrease of cyclin A expression in human SW620 cells after 24 hrs by immunoblotting; format: functional, cell-based
Method in brief: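 HCT-116 or SW-620 cells exposed to 0–10 μM for 24 h. Cells lysed in Tris/NaCl/EDTA/1% Triton X-100 buffer with protease and phosphatase inhibitors at 4 °C, protein measured by BCA. Lysates run on 10–12.5% SDS-PAGE and immunoblotted, ECL detection. Cdk2, cyclin A and cyclin E antibodies used at 1:500; β-actin as loading control.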

SW-620 [10] = assay: Cell cycle arrest in human SW620 cells assessed as accumulation at G2/M phase at 1 uM after 48 hrs using propidium iodide staining by flow cytometry (reference value: 9.1 +/- 0.3%); format: functional
SW-620 [11] = assay: Cell cycle arrest in human SW620 cells assessed as accumulation at G0/G1 phase at 5 uM after 48 hrs using propidium iodide staining by flow cytometry (reference value: 47.8 +/- 1.2%); format: functional
SW-620 [12] = assay: Cell cycle arrest in human SW620 cells assessed as accumulation at G2/M phase at 5 uM after 48 hrs using propidium iodide staining by flow cytometry (reference value: 9.1 +/- 0.3%); format: functional
HCT-116 [13] = assay: Cell cycle arrest in human HCT116 cells assessed as accumulation at S phase after 48 hrs using propidium iodide staining by flow cytometry; format: functional, cell-based
HCT-116 [14] = assay: Cell cycle arrest in human HCT116 cells assessed as accumulation at G2/M phase at 5 uM after 48 hrs using propidium iodide staining by flow cytometry (reference value: 7.1 +/- 0.3%); format: functional
HCT-116 [15] = assay: Cell cycle arrest in human HCT116 cells assessed as accumulation at G0/G1 phase at 5 uM after 48 hrs using propidium iodide staining by flow cytometry (reference value: 56.7 +/- 1.9%); format: functional
HCT-116 [16] = assay: Cell cycle arrest in human HCT116 cells assessed as accumulation at S phase at 1 uM after 48 hrs using propidium iodide staining by flow cytometry (reference value: 36.3 +/- 1.7%); format: functional
HCT-116 [17] = assay: Cell cycle arrest in human HCT116 cells assessed as accumulation at S phase at 0.5 uM after 48 hrs using propidium iodide staining by flow cytometry (reference value: 36.3 +/- 1.7%); format: functional
HCT-116 [18] = assay: Cell cycle arrest in human HCT116 cells assessed as accumulation at G0/G1 phase at 0.5 uM after 48 hrs using propidium iodide staining by flow cytometry (reference value: 56.7 +/- 1.9%); format: functional
HCT-116 [19] = assay: Cell cycle arrest in human HCT116 cells assessed as accumulation at G2/M phase at 0.1 uM after 48 hrs using propidium iodide staining by flow cytometry (reference value: 7.1 +/- 0.3%); format: functional
[20] = Cytotoxicity against human CCD-112CoN cells assessed as cell viability up to 10 uM after 24 to 72 hrs; format: cell-based
Method in brief: (§3)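 Cells seeded at 10^5 per well in RPMI 1640/10% FBS at 37 °C. Subconfluent cells exposed to 0, 0.1, 0.5, 1, 2, 5 or 10 μM for 48 h, or to 10 μM for 24, 48 and 72 h; ethanol vehicle, at most 0.01% v/v final. Cells trypsinized and counted by hemocytometer. Viability as % of control, means ± SD, three experiments in triplicate.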

HCT-116 [21] = assay: Cytotoxicity against human HCT116 cells assessed as cell viability at 0.1 to 2 uM after 24 to 72 hrs; format: functional, cell-based; method in brief: as §3
SW-620 [22] = assay: Cytotoxicity against human SW620 cells at 0.5 to 10 uM; format: functional, cell-based; conditions: TDE = time-dependent effect
Method in brief: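 SW-620 cells seeded at 10^5 per well in RPMI 1640 + 10% FBS at 37 °C, then treated when subconfluent with 0–10 μM for 48 h (or 10 μM for 24–72 h). Ethanol vehicle, at most 0.01% v/v final. Cells trypsinized and counted on a hemocytometer. Result given as % of control, means ± SD of three experiments in triplicate.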

HCT-116 [23] = assay: Cytotoxicity against human HCT116 cells after 24 to 72 hrs; format: functional, cell-based; method in brief: as §3
HCT-116 [24] = assay: Cytotoxicity against human HCT116 cells assessed as inhibition of cell viability at 10 uM after 24 hrs; conditions: HCT-116, 24 h

**Q.** For `CC(C)c1cccc(=O)c(O)c1` [HINOKITIOL], which Activity (HCT-116 [1]) is on record?
**A.** 245 mg

**Q.** And the Activity (SW-620 [2])?
**A.** Active

**Q.** What about the Activity (SW-620 [3]) of the same compound?
**A.** inactive

**Q.** What about the Activity (HCT-116 [4]) of the same compound?
**A.** inactive

**Q.** What about the Activity (HCT-116 [5]) of the same compound?
**A.** inactive

**Q.** And the Activity (SW-620 [6])?
**A.** 80.3%

**Q.** And the Activity (SW-620 [7])?
**A.** inactive

**Q.** And the Activity (SW-620 [8])?
**A.** Active

**Q.** And the Activity (SW-620 [9])?
**A.** Dose-dependent effect

**Q.** And the Activity (SW-620 [10])?
**A.** 6.8%

**Q.** What about the Activity (SW-620 [11]) of the same compound?
**A.** 40.8%

**Q.** What about the Activity (SW-620 [12]) of the same compound?
**A.** 7.2%

**Q.** And the Activity (HCT-116 [13])?
**A.** Dose-dependent effect

**Q.** And the Activity (HCT-116 [14])?
**A.** 11.9%

**Q.** What about the Activity (HCT-116 [15]) of the same compound?
**A.** 44.6%

**Q.** What about the Activity (HCT-116 [16]) of the same compound?
**A.** 37.2%

**Q.** And the Activity (HCT-116 [17])?
**A.** 35.4%

**Q.** And the Activity (HCT-116 [18])?
**A.** 56.5%

**Q.** And the Activity (HCT-116 [19])?
**A.** 7.5%

**Q.** What about the Activity [20] of the same compound?
**A.** Non-toxic

**Q.** What about the Activity (HCT-116 [21]) of the same compound?
**A.** Active

**Q.** What about the Activity (SW-620 [22]) of the same compound?
**A.** tde

**Q.** And the IC50 (HCT-116 [23])?
**A.** 4.5 µM

**Q.** What about the “growth inhibition (GI)” value (HCT-116 [23]) of the same compound?
**A.** Dose-dependent effect

**Q.** And the inhibition of viability at 10 µM (HCT-116 [24])?
**A.** 27%
